Test results reported in ChEMBL document CHEMBL4699451, “Discovery of BIIB068: A Selective, Potent, Reversible Bruton's Tyrosine Kinase Inhibitor as an Orally Efficacious Agent for Autoimmune Diseases” (J Med Chem, 2020).
≈ marks a conversion by molar mass, not a printed value.

Columns and labels:
[1] = Stability in rat plasma assessed as parent compound remaining after 6 hrs; type: ADME, cell-free; conditions: read-out: Stabilty
Method in brief: (§1)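 Compound incubated in plasma for 6 hours, then percentage of parent compound remaining determined.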

[2] = Drug metabolism in human liver microsomes assessed as N-demethylation; type: ADME, Microsome
[3] = Clearance in dog at 1 mg/kg, iv; type: ADME, organism-based, Canis lupus familiaris; conditions: in vivo
[4] = Cmax in rat at 5 mg/kg, po; type: ADME, organism-based; set-up: route oral, dose 5 mg/kg; conditions: in vivo
Cytochrome P450 2D6 = Cytochrome P450 2D6 (Homo sapiens, UniProt P10635); assay: Inhibition of CYP2D6 in human liver microsomes using dextromethorphan as substrate measured after 15 mins in presence of NADPH by LC-MS/MS analysis; type: ADME
Chain of Cytochrome P450 2D6 (P10635 whole entry): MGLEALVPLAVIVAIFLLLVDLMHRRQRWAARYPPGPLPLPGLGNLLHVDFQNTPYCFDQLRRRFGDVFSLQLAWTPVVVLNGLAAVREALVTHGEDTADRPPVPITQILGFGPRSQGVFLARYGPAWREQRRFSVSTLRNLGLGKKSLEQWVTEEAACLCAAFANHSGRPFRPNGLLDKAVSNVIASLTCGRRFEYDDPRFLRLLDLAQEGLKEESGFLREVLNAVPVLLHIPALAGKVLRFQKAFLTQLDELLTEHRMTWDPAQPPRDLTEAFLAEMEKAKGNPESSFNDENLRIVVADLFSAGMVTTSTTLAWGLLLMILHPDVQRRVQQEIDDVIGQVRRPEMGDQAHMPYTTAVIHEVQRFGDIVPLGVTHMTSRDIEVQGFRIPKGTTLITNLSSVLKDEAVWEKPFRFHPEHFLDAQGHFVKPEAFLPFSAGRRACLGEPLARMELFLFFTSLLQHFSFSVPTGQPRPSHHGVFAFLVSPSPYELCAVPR

[5] = Toxicity in Sprague-Dawley rat measured up to 13 weeks; conditions: in vivo
Method in brief: (§2)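 GLP toxicity studies lasting up to 13 weeks, run in Sprague-Dawley rats and cynomolgus monkeys.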

[6] = Drug metabolism in human liver microsomes assessed as oxidation at pyrazole moiety; type: ADME, Microsome
[7] = Toxicity in cynomolgus monkey assessed as change in body weight measured up to 13 weeks; set-up: species or system Macaca fascicularis; conditions: in vivo, 2184 h; method in brief: as §2
[8] = Toxicity in cynomolgus monkey assessed as change in ECG measured up to 13 weeks; set-up: species or system Macaca fascicularis; conditions: in vivo, 2184 h; method in brief: as §2
[9] = Toxicity in Sprague-Dawley rat assessed as effect on clinical pathology measured up to 13 weeks; conditions: in vivo, 2184 h; method in brief: as §2
[10] = Aqueous solubility of compound in simulated intestinal fluid at pH 7 by HPLC method; type: physicochemical
[11] = Genotoxicity in Sprague-Dawley rat assessed as disruption of mitotic apparatus in bone marrow by micronucleus assay; type: toxicity
Method in brief: (§3)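 In vivo micronucleus test in Sprague-Dawley rats; bone marrow scored for micronuclei, clastogenic activity and disruption of the mitotic apparatus.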

[12] = AUC (infinity) in Sprague-Dawley rat at 50 mg/kg; type: ADME, organism-based; set-up: time infinity, dose 50 mg/kg; conditions: in vivo
Method in brief: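 Sprague-Dawley rats and cynomolgus monkeys given compound daily in GLP toxicity studies lasting up to 13 weeks; daily AUCinf taken at the no-observed-adverse-effect dose level of each species.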

[13] = Tmax in human at 10 to 120 mg administered orally using tablet form of sample; type: ADME; conditions: in vivo, po, dose 10-120 mg
Method in brief: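 Single ascending oral tablet doses from 10 mg up to 120 mg given to healthy volunteers; plasma concentration followed over time after dosing.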

[14] = Genotoxicity in Sprague-Dawley rat assessed as clastogenic activity by micronucleus assay; type: toxicity; method in brief: as §3
[15] = biological target: Voltage-gated inwardly rectifying potassium channel KCNH2 (Homo sapiens, UniProt Q12809); assay: Inhibition of human ERG by automated patch-clamp assay
Chain of Voltage-gated inwardly rectifying potassium channel KCNH2 (Q12809 whole entry): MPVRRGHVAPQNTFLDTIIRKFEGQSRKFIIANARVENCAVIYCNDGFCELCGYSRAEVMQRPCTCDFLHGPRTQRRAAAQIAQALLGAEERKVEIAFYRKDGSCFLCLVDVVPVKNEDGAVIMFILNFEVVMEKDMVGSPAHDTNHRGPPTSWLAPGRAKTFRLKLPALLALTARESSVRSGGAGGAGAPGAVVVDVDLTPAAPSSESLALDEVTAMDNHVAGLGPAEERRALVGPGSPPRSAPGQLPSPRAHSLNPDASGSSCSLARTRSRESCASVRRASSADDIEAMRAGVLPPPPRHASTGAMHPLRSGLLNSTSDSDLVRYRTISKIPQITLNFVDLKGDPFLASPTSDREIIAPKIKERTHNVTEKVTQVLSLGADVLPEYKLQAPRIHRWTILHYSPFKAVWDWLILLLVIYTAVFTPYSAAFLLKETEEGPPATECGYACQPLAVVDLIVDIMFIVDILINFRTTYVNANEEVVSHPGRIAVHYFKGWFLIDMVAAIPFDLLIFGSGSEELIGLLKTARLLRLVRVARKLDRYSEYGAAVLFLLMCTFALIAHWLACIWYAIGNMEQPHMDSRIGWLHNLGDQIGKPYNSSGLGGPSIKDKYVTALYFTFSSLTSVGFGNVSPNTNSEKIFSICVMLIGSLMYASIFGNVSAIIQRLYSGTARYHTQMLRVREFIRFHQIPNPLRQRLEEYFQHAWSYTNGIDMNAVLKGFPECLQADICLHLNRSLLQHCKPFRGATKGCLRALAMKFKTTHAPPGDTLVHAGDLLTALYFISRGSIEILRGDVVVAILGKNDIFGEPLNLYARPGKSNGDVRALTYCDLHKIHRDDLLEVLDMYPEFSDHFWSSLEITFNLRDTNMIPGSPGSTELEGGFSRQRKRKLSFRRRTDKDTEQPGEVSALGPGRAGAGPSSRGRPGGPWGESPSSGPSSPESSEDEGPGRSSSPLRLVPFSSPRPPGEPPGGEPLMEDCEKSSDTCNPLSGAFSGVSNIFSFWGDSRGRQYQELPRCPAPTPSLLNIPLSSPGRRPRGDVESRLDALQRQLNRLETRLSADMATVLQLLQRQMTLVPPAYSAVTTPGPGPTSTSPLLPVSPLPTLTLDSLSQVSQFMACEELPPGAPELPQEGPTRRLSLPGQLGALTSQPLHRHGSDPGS

[16] = Protein binding in rat plasma assessed as unbound fraction; type: ADME, cell-free
[17] = Genotoxicity in Sprague-Dawley rat assessed as micronuclei formation by micronucleus assay; type: toxicity; method in brief: as §3
[18] = Clearance in rat at 1 mg/kg, iv; type: ADME, organism-based; conditions: in vivo
Cytochrome P450 2B6 = biological target: T1, Cytochrome P450 2B6 (Homo sapiens, UniProt P20813); assay: Induction of CYP2B6 in human hepatocytes up to 50 uM; type: ADME, cell-based, Hepatocyte
T1 sequence (P20813 whole entry): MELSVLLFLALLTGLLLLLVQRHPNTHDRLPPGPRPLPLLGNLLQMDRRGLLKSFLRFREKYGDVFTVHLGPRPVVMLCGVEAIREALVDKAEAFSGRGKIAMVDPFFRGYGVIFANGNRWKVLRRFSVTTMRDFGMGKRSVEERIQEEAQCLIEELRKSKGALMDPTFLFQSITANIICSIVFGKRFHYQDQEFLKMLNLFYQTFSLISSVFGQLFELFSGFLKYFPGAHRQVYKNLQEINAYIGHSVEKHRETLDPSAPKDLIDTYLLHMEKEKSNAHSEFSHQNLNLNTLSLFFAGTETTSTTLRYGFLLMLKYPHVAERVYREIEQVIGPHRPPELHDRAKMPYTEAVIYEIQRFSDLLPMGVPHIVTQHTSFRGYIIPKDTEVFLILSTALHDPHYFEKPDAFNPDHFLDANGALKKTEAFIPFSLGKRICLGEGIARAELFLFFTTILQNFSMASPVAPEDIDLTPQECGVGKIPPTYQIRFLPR
Method in brief: (§4)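 Sandwich-cultured human hepatocytes exposed at concentrations up to 50 μM; induction of CYP1A2, 2B6 and 3A4 assessed.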

Cytochrome P450 1A2 = biological target: T2, Cytochrome P450 1A2 (Homo sapiens, UniProt P05177); assay: Induction of CYP1A2 in human hepatocytes up to 50 uM; type: ADME, cell-based, Hepatocyte; method in brief: as §4
T2 sequence (P05177 whole entry): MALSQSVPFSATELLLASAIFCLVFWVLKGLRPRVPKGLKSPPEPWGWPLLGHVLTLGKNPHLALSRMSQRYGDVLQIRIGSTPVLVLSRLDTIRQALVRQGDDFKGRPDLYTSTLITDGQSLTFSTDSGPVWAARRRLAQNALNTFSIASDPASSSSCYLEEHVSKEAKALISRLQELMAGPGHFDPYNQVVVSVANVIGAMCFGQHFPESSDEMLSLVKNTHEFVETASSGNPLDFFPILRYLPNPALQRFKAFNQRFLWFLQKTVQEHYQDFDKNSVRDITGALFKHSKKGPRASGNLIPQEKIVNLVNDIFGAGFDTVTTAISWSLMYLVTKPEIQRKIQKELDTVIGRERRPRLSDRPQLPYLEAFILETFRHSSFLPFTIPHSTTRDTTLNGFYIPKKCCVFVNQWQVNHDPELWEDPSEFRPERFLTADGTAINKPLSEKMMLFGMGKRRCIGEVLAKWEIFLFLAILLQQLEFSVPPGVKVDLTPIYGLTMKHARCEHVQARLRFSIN

[19] = Stability in cynomolgus monkey plasma assessed as parent compound remaining after 6 hrs; type: ADME, cell-free, Macaca fascicularis; conditions: read-out: Stabilty; method in brief: as §1
[20] = Toxicity in Sprague-Dawley rat assessed as change in ECG measured up to 13 weeks; conditions: in vivo, 2184 h; method in brief: as §2
[21] = Toxicity in Sprague-Dawley rat assessed as change in body weight measured up to 13 weeks; conditions: in vivo, 2184 h; method in brief: as §2
[22] = AUC in cynomolgus monkey at 5 mg/kg, po; type: ADME, organism-based, Macaca fascicularis; set-up: dose 5 mg/kg; conditions: in vivo
[23] = Clearance in Sprague-Dawley rat at 1 mg/kg, iv relative to hepatic blood flow; type: ADME, organism-based; conditions: in vivo
Cytochrome P450 2C9 = Cytochrome P450 2C9 (Homo sapiens, UniProt P11712); assay: Inhibition of CYP2C9 in human liver microsomes using tolbutamide as substrate measured after 15 mins in presence of NADPH by LC-MS/MS analysis; type: ADME
Chain of Cytochrome P450 2C9 (P11712 whole entry): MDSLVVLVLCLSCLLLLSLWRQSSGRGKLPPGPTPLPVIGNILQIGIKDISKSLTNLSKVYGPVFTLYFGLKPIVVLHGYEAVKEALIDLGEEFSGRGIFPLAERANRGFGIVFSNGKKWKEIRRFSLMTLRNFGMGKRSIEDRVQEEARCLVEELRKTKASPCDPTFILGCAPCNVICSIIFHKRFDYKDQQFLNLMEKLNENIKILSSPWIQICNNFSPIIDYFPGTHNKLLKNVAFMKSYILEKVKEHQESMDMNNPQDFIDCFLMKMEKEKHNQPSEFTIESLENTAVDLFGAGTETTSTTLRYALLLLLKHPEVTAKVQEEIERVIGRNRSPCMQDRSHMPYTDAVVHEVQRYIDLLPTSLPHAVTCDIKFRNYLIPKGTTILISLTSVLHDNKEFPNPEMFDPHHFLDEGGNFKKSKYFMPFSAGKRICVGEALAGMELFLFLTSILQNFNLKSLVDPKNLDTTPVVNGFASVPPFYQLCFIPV

[24] = Half life in human at 10 to 120 mg administered orally using tablet form of sample; type: ADME; conditions: in vivo, po, dose 10-120 mg
Method in brief: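 Phase I single ascending dose study in healthy volunteers; oral tablet at 10 mg escalating through a 120 mg cohort; plasma pharmacokinetics followed, median t1/2 reported per cohort.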

[25] = Aqueous solubility of compound in simulated gastric fluid at pH 2 by HPLC method; type: physicochemical
[26] = Oral bioavailability in rat at 5 mg/kg; type: ADME, organism-based; conditions: in vivo
Method in brief: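 Oral dosing in rats; vehicle 0.1% CMC/0.2% Tween-80.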

[27] = AUC in rat at 5 mg/kg, po; type: ADME, organism-based; set-up: dose 5 mg/kg; conditions: in vivo
[28] = Toxicity in Sprague-Dawley rat assessed as effect on clinical sign measured up to 13 weeks; conditions: in vivo, 2184 h; method in brief: as §2
[29] = Lipophilicity, log D of compound at pH 7.4 by shake flask method; type: physicochemical; conditions: buffer
[30] = Toxicity in Sprague-Dawley rat assessed as effect on CNS administered as single dose; conditions: in vivo
Method in brief: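 Single-dose CNS and respiratory safety studies in rats.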

Cc1cc(-c2ccnc(Nc3cnn(C)c3)n2)ccc1CNC(=O)N1CC(OC(C)C)C1
remaining at 6 h [1]: > 95%
Drug metabolism [2]: Metabolite_Detected
clearance [3]: 11 mL/min/kg
Cmax [4]: 2920 ng/mL
IC50 (Cytochrome P450 2D6): > 25 µM
NOAEL at 2184 h [5]: 50 mg/kg/day
Drug metabolism [6]: Metabolite_Detected
Activity [7]: Non-Toxic
Activity [8]: Non-Toxic
Activity [9]: Non-Toxic
solubility [10]: 1 µg/mL (≈ 2.3 µM)
Activity [11]: Non-Toxic
AUC(0-inf) [12]: 376000 ng·h/mL
Tmax [13]: 0.9 h
Activity [14]: Non-Toxic
IC50 [15]: > 50 µM
fraction unbound [16]: 0.0128
Activity [17]: Non-Toxic
clearance [18]: 3 mL/min/kg
Activity (Cytochrome P450 2B6): Not Active
Activity (Cytochrome P450 1A2): Not Active
remaining at 6 h [19]: > 95%
Activity [20]: Non-Toxic
Activity [21]: Non-Toxic
AUC [22]: 2350 ng·h/mL
CL [23]: 1%
IC50 (Cytochrome P450 2C9): > 25 µM
half-life [24]: 6 h
solubility [25]: > 100 µg/mL
bioavailability [26]: 48%
AUC [27]: 11900 ng·h/mL
Activity [28]: Non-Toxic
logD [29]: 2.92
Activity [30]: Non-Toxic
